Data reported in ChEMBL document CHEMBL2346655, “Synthesis and in vitro biological evaluation of 2,6,9-trisubstituted purines targeting multiple cyclin-dependent kinases” (Eur J Med Chem, 2013).

Legend:
[1] = test system: MCF7; test: Cytotoxicity against human MCF7 cells assessed as reduction in number of viable cells after 72 hrs by fluorescence assay; format: functional, cell-based; details: MCF7, 72 h
Outline: (§1)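 Three-fold compound dilutions tested in triplicate on cultured cells for 72 h. Viable cells detected by adding Calcein AM and reading fluorescence at 485/538 nm (ex/em).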

[2] = test system: CCRF-CEM; test: Cytotoxicity against human CEM cells assessed as reduction in number of viable cells after 72 hrs by fluorescence assay; format: functional, cell-based; outline: as §1
[3] = test system: HOS; test: Cytotoxicity against human HOS cells assessed as reduction in number of viable cells after 72 hrs by fluorescence assay; format: functional, cell-based; outline: as §1
[4] = target: Cyclin-dependent kinase 2/cyclin E1 (Homo sapiens, UniProt P24941); test: Inhibition of CDK2/Cyclin E (unknown origin) expressed in Sf9 cells using histone H1 as substrate
[5] = test system: HCT-116; test: Cytotoxicity against human HCT116 cells assessed as reduction in number of viable cells after 72 hrs by fluorescence assay; format: functional, cell-based; details: HCT-116, 72 h; outline: as §1
[6] = test system: G-361; test: Cytotoxicity against human G361 cells assessed as reduction in number of viable cells after 72 hrs by fluorescence assay; format: functional, cell-based; details: G-361, 72 h; outline: as §1
[7] = test system: K562; test: Cytotoxicity against human K562 cells assessed as reduction in number of viable cells after 72 hrs by fluorescence assay; format: functional, cell-based; details: K562, 72 h; outline: as §1
[8] = target: CDK9/cyclin T1 (Homo sapiens, UniProt P50750); test: Inhibition of CDK9/CyclinT1 (unknown origin) using (YSPTSPS)2KK as substrate; format: protein-complex assay
CDK9/cyclin T1, sequence (O60563 whole entry): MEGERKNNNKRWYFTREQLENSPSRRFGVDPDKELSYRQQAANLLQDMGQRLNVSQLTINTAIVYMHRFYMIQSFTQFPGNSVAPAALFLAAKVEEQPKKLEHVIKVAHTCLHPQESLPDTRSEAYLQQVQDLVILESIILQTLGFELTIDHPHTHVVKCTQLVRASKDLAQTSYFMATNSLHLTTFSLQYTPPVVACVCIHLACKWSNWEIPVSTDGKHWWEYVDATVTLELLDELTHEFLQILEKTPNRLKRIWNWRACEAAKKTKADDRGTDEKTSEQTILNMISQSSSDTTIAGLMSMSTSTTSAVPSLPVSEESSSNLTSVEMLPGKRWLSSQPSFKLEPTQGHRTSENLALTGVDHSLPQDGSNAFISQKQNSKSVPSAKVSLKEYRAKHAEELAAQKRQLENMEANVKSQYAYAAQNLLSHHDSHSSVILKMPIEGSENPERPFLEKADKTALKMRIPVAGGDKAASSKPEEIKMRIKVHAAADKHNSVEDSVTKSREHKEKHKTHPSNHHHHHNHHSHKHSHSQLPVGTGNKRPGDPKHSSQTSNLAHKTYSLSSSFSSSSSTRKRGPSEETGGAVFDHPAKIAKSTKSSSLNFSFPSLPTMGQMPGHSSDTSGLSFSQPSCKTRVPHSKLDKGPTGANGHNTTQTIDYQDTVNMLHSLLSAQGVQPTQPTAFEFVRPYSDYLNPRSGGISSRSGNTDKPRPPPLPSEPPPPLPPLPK
CDK9/cyclin T1, sequence (P50750 whole entry): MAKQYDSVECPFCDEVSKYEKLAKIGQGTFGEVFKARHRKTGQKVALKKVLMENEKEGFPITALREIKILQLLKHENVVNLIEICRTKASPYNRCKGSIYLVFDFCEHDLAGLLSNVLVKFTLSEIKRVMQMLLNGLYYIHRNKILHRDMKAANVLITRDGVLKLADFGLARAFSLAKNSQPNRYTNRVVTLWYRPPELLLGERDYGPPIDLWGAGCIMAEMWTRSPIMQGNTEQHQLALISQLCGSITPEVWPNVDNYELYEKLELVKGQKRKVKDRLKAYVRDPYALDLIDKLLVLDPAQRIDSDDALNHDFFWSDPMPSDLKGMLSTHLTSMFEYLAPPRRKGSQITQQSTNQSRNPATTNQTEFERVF
Outline: (§2)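 Buffer was 60 mM HEPES-NaOH pH 7.5, 3 mM MgCl2, 3 mM MnCl2, vanadate, DTT and PEG. Reactions were stopped with H3PO4 and spotted on P-81 paper, which was then washed. Radioactivity was imaged; IC50 taken from dose–response curves.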

[9] = target: Cyclin-dependent kinase 5/CDK5 activator 1 (Homo sapiens, UniProt Q00535); test: Inhibition of CDK5/P35 (unknown origin) using histone H1 as substrate; format: protein-complex assay
Cyclin-dependent kinase 5/CDK5 activator 1, sequence (Q00535 whole entry): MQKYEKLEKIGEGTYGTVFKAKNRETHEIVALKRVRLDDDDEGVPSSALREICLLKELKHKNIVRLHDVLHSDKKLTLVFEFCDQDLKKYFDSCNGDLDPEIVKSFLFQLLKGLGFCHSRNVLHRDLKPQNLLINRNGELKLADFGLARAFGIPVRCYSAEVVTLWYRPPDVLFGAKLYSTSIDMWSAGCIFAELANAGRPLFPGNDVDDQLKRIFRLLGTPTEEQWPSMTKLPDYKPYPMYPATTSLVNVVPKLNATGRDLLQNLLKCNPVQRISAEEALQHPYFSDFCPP
Cyclin-dependent kinase 5/CDK5 activator 1, sequence (Q15078 whole entry, further chain): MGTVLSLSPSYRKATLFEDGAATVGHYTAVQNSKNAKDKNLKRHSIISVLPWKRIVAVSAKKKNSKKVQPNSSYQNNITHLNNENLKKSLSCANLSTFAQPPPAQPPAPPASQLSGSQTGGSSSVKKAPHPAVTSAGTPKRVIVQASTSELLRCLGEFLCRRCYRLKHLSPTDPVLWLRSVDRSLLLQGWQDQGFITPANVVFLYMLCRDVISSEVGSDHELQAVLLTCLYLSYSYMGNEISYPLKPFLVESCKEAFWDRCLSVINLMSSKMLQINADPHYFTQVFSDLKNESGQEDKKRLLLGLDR

[10] = target: Cyclin-dependent kinase 7/ cyclin H (Homo sapiens, UniProt P50613); test: Inhibition of CDK7/CyclinH/MAT1 (unknown origin) using (YSPTSPS)2KK as substrate; format: protein-complex assay; outline: as §2
Cyclin-dependent kinase 7/ cyclin H, sequence (P51946 whole entry): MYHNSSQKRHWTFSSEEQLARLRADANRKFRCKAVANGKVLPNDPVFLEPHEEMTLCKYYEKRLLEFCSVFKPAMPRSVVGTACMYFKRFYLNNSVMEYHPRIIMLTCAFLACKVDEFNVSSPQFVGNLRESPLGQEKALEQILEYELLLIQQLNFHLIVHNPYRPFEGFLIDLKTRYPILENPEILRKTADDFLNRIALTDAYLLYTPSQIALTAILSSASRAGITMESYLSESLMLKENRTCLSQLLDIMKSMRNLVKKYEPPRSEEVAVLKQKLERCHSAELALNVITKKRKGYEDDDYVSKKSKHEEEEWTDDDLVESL
Cyclin-dependent kinase 7/ cyclin H, sequence (P50613 whole entry): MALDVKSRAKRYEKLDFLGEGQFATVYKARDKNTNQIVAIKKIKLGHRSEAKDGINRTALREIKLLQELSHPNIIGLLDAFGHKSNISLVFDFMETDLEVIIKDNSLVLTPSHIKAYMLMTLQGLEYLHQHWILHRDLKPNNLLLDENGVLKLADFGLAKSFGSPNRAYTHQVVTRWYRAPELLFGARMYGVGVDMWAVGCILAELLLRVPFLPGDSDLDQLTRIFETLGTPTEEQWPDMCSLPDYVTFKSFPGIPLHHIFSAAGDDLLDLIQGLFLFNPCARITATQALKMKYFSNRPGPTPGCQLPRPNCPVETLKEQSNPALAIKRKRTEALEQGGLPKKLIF

SMILES	IC50 [1] [µM]	IC50 [2] [µM]	IC50 [3] [µM]	IC50 [4] [µM]	IC50 [5] [µM]	IC50 [6] [µM]	IC50 [7] [µM]	IC50 [8] [µM]	IC50 [9] [µM]	IC50 [10] [µM]
CC[C@H](CO)Nc1nc(NCc2cccc(OC)c2OC)c2ncn(C(C)C)c2n1	21	38	67.5	0.031	29.5	46.6	40.1			
CC(C)n1cnc2c(NCc3cc(Cl)ccc3O)nc(NC3CCC(O)CC3)nc21 (centres undefined)	2.6	3.2	6.4	0.061	13.2	8.2	2.4	0.91	0.55	0.54
CC[C@@H](Nc1nc(NCc2cc(F)ccc2O)c2ncn(C(C)C)c2n1)C(C)O (mixture of isomers)	1.8	1.6	2.4	0.0118	1.8	1.9	2.9	0.1	0.067	0.18
CC(C)n1cnc2c(NCc3ccc(O)cc3)nc(N3CCNCC3)nc21	4.1	13.4	6.5	0.34	9.3	12.4	9.3			
COc1ccc(CNc2nc(N3CCNCC3)nc3c2ncn3C(C)C)cc1	3.53	10.8	5.1	0.89	11.5	10.1	5.3			
CC[C@H](CO)Nc1nc(NCc2ccc(N)cc2)c2ncn(C(C)C)c2n1	18.1	22.6	29.4		23.8	26	71.5			
CC(C)[C@H](Nc1nc(NCc2ccccc2N)c2ncn(C(C)C)c2n1)C(C)(C)O	12.8	13.1	42.7	0.07	11.8	18.7	39.8	0.845	0.675	0.29
CC[C@H](CO)Nc1nc(NCc2cc(F)ccc2O)c2ncn(C(C)C)c2n1	3.6	3.9	4.5	0.019	4.8	6.5	4.1	0.106	0.24	
CC[C@H](CO)Nc1nc(NCc2ccccc2O)c2ncn(C(C)C)c2n1 [OLOMOUCINE II]	9.1	7.4	10.6		4.1	9.2	23	0.815		
CC(C)n1cnc2c(NCc3cc(Cl)ccc3O)nc(N[C@@H](C)C(C)(C)O)nc21	1.4	2.5	1.8	0.0243	1.8	1.2	2			
CC[C@H](CO)Nc1nc(NCc2cc(Cl)ccc2O)c2ncn(C(C)C)c2n1	4.6	3.7	5	0.0094	5.4	4.3	3.2	0.285	0.15	
CC(C)CNc1nc(NCc2ccccc2O)c2ncn(C(C)C)c2n1	14.1	13.6	23.9	0.22	22.2	15.7	10.8	3.13	2.36	
CC(C)n1cnc2c(NCc3ccccc3O)nc(NCCC(C)(C)O)nc21	65.9	34.6	45.5	0.26	64.1	52.2	47.3	> 5	4.49	
CC[C@H](CO)Nc1nc(NCc2ccccc2)c2ncn(C(C)C)c2n1 [SELICICLIB]	12.3	16.3	24.3		14.4	22.4	45.5			
CC(C)n1cnc2c(NCc3cc(Cl)ccc3O)nc(NCC(C)(C)O)nc21	2.7	3.9	4.4	0.019	4	4.3	5.1		0.069	0.435
COc1cccc(CNc2nc(N3CCNCC3)nc3c2ncn3C(C)C)c1O	8.3	27.5	30.6	0.63	22.5	18.9	14.2			
COc1ccc(CNc2nc(N3CCN(C)CC3)nc3c2ncn3C(C)C)cc1	12	13.1	11.2	0.89	13.4	13.9	11.9			
CC(C)n1cnc2c(NCc3cc(Cl)ccc3O)nc(NC3CCC(N)CC3)nc21 (centres undefined)	1.8	3.3	2.2	0.025	2.4	2.4	2.4	0.039	0.125	0.16
CC(C)n1cnc2c(NCc3ccccc3N)nc(NCCC(C)(C)O)nc21	100	100	100	0.79	100	100	100	> 5	> 5	
CC[C@H](CO)Nc1nc(NCc2cccc(OC)c2O)c2ncn(C(C)C)c2n1	12.6	16.6	14.8	0.06	12.3	22	54.8			
CC(C)n1cnc2c(NCc3ccccc3N)nc(NCC(C)(C)O)nc21	13.5	12.6	16.9	0.02	12.9	12.6	34	1.24	0.74	1.2
CC[C@@H](CO)Nc1nc(NCc2cccc(OC)c2O)c2ncn(C(C)C)c2n1	5.3	10.7	5.9	0.059	8.7	7.8	15.4			
